Results on 15 molecules are retold here after article PMC4216208 (Journal of Medicinal Chemistry, 2014).

“Also recorded” adds a separate entry of the source. Some results are limits rather than exact numbers.

Series [1] deals with HEK 293T/17 cells. Description: Mitochondrial-uncoupling assay. The series is classed as cell-based, human. The settings on record: 50 μM compound, TMRE staining. The method in brief: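 HEK 293T/17 cells were trypsinised and suspended at 1−2 × 10^6 cells/mL in DMEM with 10% FBS, then given test compound (50 μM) or DMSO for 30 min at 37 °C. TMRE (~450 nM final) was added for 30 min in the dark at 37 °C. Cells were washed twice in 0.2% BSA/PBS, resuspended, and read by plate fluorescence (em 575 nm). Unstained and DMSO controls were included; mean ± sd, n = 3.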

Another series deals with C. elegans. In words: Bioaccumulation in C. elegans. The format is in vitro ADME, Caenorhabditis elegans. The conditions noted are these: for accumulation in C. elegans (in words): late-stage L4 worms, 10 μM (2 nmol/mg worm), 6 h, LC-MS of homogenates; for worm concentration as share of the dose: at 6 h, dose 2 nmol/mg worm. The method in brief:
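Synchronised C. elegans grown to late L4 on E. coli OP50 at 25 °C for 40 h, water-washed, and suspended in M9 at ~5−10 worms/μL. Dosed at 10 μM final (~2 nmol/mg worm) from DMSO stock, 6 or 12 h at rt. Washed in 0.1% SDS then water, frozen, lyophilised, weighed, extracted into cold MeOH/MeCN with internal standard. Quantified by LC-ESI-MS against blank-worm calibration; mean ± sd, n = 3.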

Another series concerns O. volvulus L3 larvae. Description: O. volvulus L3 molting inhibition. The format is cell-based, Onchocerca volvulus. The conditions noted are these: for inhibition at 1 µM: Onchocerca volvulus, read-out: inhibition of O. volvulus L3 molting.
The next series deals with T1, OvCHT1 (Onchocerca volvulus, UniProt Q25615).
T1 sequence (Q25615 22-497): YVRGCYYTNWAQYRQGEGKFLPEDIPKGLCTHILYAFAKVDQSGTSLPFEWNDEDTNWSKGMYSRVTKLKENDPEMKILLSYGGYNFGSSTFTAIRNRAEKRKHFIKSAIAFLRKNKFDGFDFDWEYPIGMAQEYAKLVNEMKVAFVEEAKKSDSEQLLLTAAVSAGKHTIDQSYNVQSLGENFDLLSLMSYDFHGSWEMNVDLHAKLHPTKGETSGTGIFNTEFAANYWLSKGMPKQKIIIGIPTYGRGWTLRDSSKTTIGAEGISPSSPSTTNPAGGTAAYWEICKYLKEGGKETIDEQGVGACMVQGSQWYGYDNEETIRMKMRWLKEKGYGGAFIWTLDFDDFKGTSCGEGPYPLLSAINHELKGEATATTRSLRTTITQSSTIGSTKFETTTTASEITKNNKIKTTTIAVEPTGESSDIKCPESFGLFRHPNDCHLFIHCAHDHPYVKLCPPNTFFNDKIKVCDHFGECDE
In words: O. volvulus chitinase. The settings on record: for inhibition of OvCHT1 at single concentration: 10 μM final concentration, relative to control (0.5% DMSO in water). The format is biochemical.

For the next series, the target named is T2, BmCHT1 (Brugia malayi, UniProt P29030).
T2 sequence (P29030 23-504): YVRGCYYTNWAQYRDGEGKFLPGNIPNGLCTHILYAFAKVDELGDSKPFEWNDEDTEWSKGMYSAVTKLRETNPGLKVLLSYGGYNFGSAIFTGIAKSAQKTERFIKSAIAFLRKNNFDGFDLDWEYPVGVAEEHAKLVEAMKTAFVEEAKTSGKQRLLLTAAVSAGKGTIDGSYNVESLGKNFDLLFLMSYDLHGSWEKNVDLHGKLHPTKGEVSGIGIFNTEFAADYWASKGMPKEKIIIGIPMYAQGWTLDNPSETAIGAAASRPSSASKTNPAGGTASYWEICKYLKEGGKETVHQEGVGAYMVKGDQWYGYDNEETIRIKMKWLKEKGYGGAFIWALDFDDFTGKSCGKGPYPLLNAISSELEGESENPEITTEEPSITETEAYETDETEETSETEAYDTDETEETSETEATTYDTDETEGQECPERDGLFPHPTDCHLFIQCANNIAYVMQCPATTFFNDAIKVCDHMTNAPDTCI
Description: Chitinase activity assay, Brugia malayi chitinase. The conditions noted are these: 10 μM final concentration. The format is biochemical.

The test system of the next series is EhCHT1. In words: Chitinase activity assay, Entamoeba histolytica chitinase. The series is classed as biochemical. The conditions noted are these: 10 μM final concentration.
A further series concerns the target T3, PfCHT1 (Plasmodium falciparum, UniProt Q8I4R4).
T3 sequence (Q8I4R4 29-378): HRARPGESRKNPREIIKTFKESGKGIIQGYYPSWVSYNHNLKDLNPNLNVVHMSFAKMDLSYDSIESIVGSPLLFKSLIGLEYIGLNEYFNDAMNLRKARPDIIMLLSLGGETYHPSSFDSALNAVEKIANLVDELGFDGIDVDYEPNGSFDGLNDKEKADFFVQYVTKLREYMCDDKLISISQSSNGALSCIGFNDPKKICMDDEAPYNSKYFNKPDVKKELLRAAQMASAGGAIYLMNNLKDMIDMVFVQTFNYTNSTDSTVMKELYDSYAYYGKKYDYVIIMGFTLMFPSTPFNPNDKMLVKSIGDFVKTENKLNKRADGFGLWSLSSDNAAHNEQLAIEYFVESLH
In words: Chitinase activity assay, Plasmodium falciparum chitinase. The format is biochemical. The conditions noted are these: 10 μM final concentration.

The subject of series [2] is HEK 293T/17 cells. Description: Cell viability assay. The series is classed as cell-based, human. The conditions noted are these: 1 and 10 μM, 24 h, MTS assay. In outline: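 HEK 293T/17 cells (2 × 10^4) plated and held 24 h at 37 °C, then exposed to test compound at 1 and 10 μM final. Viability was read by MTS at 0.5 and 24 h after treatment.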
Setting [3] is: 10 μM, 24 h preincubation, molting assessed day 6.

As to `N#CC(C#N)=NNc1cccc(Cl)c1` [CCCP, carbonyl cyanide m-chlorophenyl hydrazone, reference compound], in the series on HEK 293T/17 cells [1], the “mitochondrial-uncoupling (protonophoric) activity” value (“mitochondrial-uncoupling” for short) is “a protonophore only”. The “accumulation in C. elegans (in words)” value in the series on C. elegans is “accumulated in C. elegans”. Further, the “effect on O. volvulus L3 molting” value was “did not show any impact on molting” in the series on O. volvulus L3 larvae (1 μM) and “fully inhibited the molting” in the series with O. volvulus L3 larvae (setting [3]).
`O=C(Nc1ccc(Oc2ccccc2)cc1)c1cc(I)cc(I)c1O` [Compound 3a, 2-Hydroxy-3,5-diiodo-N-(4-phenoxyphenyl)benzamide]: the “mitochondrial-uncoupling” value in the series on HEK 293T/17 cells [1] is “mitochondrial-uncoupling activity”.
Consider `COc1c(I)cc(I)cc1C(=O)Nc1ccc(Oc2ccccc2)cc1` [Compound 3b, 3,5-Diiodo-2-methoxy-N-(4-phenoxyphenyl)benzamide], for which the “mitochondrial-uncoupling” value with HEK 293T/17 cells [1] was “loss of uncoupling activity”.
Still for that read-out and setting: with `CN(C(=O)c1cc(I)cc(I)c1O)c1ccc(Oc2ccccc2)cc1` [Compound 3c, 2-Hydroxy-3,5-diiodo-N-methyl-N-(4-phenoxyphenyl)benzamide] the entry was “eradicated protonophoric activity”; with `COc1c(I)cc(I)cc1C(=O)N(C)c1ccc(Oc2ccccc2)cc1` [Compound 3d, 3,5-Diiodo-2-methoxy-N-methyl-N-(4-phenoxyphenyl)benzamide], “loss of uncoupling activity”; with `O=C(Nc1ccc(Oc2ccccc2)cc1)c1cc(I)cc(I)c1` [Compound 3e, 3,5-Diiodo-N-(4-phenoxyphenyl)benzamide], “loss of uncoupling activity”.
On to `O=C(Nc1ccc(Oc2ccc(Cl)cc2)cc1)c1cc(I)cc(I)c1O` [Compound 3h, N-(4-(4-Chlorophenoxy)phenyl)-2-hydroxy-3,5-diiodobenzamide], for which the “inhibition of OvCHT1 at single concentration” value (“inhibition of OvCHT1” for short) on OvCHT1 is given as “complete inhibition”. Also, at BmCHT1, the “inhibition of BmCHT1 at single concentration” value (shortened to “inhibition of BmCHT1”) is listed as “sparing”. Further, the “inhibition of EhCHT1 at single concentration” value (“inhibition of EhCHT1” below) in the series on EhCHT1 was “sparing”. Also, the “inhibition of PfCHT1 at single concentration” value (from here on “inhibition of PfCHT1”) against PfCHT1 is on record as “sparing”. In the series on HEK 293T/17 cells [1], the “mitochondrial-uncoupling” value was “mitochondrial-uncoupling activity”. Besides, in the series on C. elegans, the “accumulation in C. elegans (in words)” value is listed as “accumulated in C. elegans”. Besides, in the series with O. volvulus L3 larvae (setting [3]), the “effect on O. volvulus L3 molting” value is “completely abolished molting”. Moreover, the inhibition at 1 µM with O. volvulus L3 larvae is ≤ 84%. Also, the “effect on cell viability of HEK 293T/17 cells” value in the series on HEK 293T/17 cells [2] is on record as “no considerable effect on cell viability”.
Regarding `COc1c(I)cc(I)cc1C(=O)Nc1ccc(Oc2ccc(Cl)cc2)cc1` [Compound 3i, N-(4-(4-Chlorophenoxy)phenyl)-3,5-diiodo-2-methoxybenzamide], the “inhibition of OvCHT1” value against OvCHT1 is “complete inhibition”. Moreover, the “inhibition of BmCHT1” value on BmCHT1 is recorded as “sparing”. For the same molecule, in the series on EhCHT1, the “inhibition of EhCHT1” value was “sparing”. The “inhibition of PfCHT1” value on PfCHT1 was “sparing”. Besides, the “mitochondrial-uncoupling” value in the series on HEK 293T/17 cells [1] is “loss of uncoupling activity; also recorded: devoid of protonophoric activity”. For the same molecule, the “accumulation in C. elegans (in words)” value in the series with C. elegans is listed as “accumulated in C. elegans”. The “effect on O. volvulus L3 molting” value is “only marginal inhibition” in the series on O. volvulus L3 larvae (setting [3]) and “completely hindered L3 molting” in the series on O. volvulus L3 larvae (100 μM).
Take `O=C(Nc1ccc(Oc2ccc(Cl)cc2)cc1)c1cc(I)cc(I)c1` [Compound 3j, N-(4-(4-Chlorophenoxy)phenyl)-3,5-diiodobenzamide]: the “inhibition of OvCHT1” value at OvCHT1 is “complete inhibition”. At BmCHT1, the “inhibition of BmCHT1” value is on record as “sparing”. For the same molecule, the “inhibition of EhCHT1” value in the series on EhCHT1 is “sparing”. For the same molecule, on PfCHT1, the “inhibition of PfCHT1” value is on record as “sparing”. Moreover, the “mitochondrial-uncoupling” value in the series on HEK 293T/17 cells [1] is recorded as “loss of uncoupling activity; also recorded: devoid of protonophoric activity”. In the series with C. elegans, the “accumulation in C. elegans (in words)” value is “accumulated in C. elegans”.
As to `O=C(Nc1ccc2ccccc2c1)c1cc(I)cc(I)c1O` [Compound 4a, 2-Hydroxy-3,5-diiodo-N-(naphthalen-2-yl)benzamide], in the series with HEK 293T/17 cells [1], the “mitochondrial-uncoupling” value is listed as “mitochondrial-uncoupling activity”. Further, in the series with C. elegans, the “worm concentration as share of the dose” value is recorded as “less than 50%” and the “accumulation in C. elegans (in words)” value is given as “accumulated in C. elegans”. For the same molecule, the “effect on O. volvulus L3 molting” value in the series with O. volvulus L3 larvae (setting [3]) is “completely abolished molting”. Moreover, the inhibition at 1 µM with O. volvulus L3 larvae was ≤ 84%. In addition, the “effect on cell viability of HEK 293T/17 cells” value with HEK 293T/17 cells [2] is reported as “no considerable effect on cell viability”.
In the case of `COc1c(I)cc(I)cc1C(=O)Nc1ccc2ccccc2c1` [Compound 4b, 3,5-Diiodo-2-methoxy-N-(naphthalen-2-yl)benzamide], the “mitochondrial-uncoupling” value in the series on HEK 293T/17 cells [1] was “loss of uncoupling activity; also recorded: devoid of protonophoric activity”. In addition, in the series with C. elegans, the “worm concentration as share of the dose” value is “less than 50%” and the “accumulation in C. elegans (in words)” value is reported as “accumulated in C. elegans”. Moreover, the “effect on O. volvulus L3 molting” value with O. volvulus L3 larvae (1 μM) is “did not show any impact on molting”. For the same molecule, in the series on O. volvulus L3 larvae (setting [3]), the “effect on O. volvulus L3 molting” value is “inhibited molting”.
For `O=C(Nc1ccc2ccccc2c1)c1cc(I)cc(I)c1` [Compound 4c, 3,5-Diiodo-N-(naphthalen-2-yl)benzamide], the “mitochondrial-uncoupling” value in the series on HEK 293T/17 cells [1] was “loss of uncoupling activity”.
As to `O=C(Nc1ccc(-c2ccccc2)cc1)c1cc(I)cc(I)c1O` [Compound 5a, N-([1,1′-Biphenyl]-4-yl)-2-hydroxy-3,5-diiodobenzamide], on OvCHT1, the “inhibition of OvCHT1” value is on record as “complete inhibition”. In addition, on BmCHT1, the “inhibition of BmCHT1” value is given as “sparing”. Besides, in the series with EhCHT1, the “inhibition of EhCHT1” value is reported as “sparing”. Moreover, at PfCHT1, the “inhibition of PfCHT1” value is listed as “sparing”. Besides, the “accumulation in C. elegans (in words)” value with C. elegans is “accumulated in C. elegans”.
`O=C(Nc1ccc(-c2ccc(Cl)cc2)cc1)c1cc(I)cc(I)c1O` [Compound 5c, N-(4′-Chloro-[1,1′-biphenyl]-4-yl)-2-hydroxy-3,5-diiodobenzamide]: the “inhibition of OvCHT1” value against OvCHT1 was “complete inhibition”. Further, at BmCHT1, the “inhibition of BmCHT1” value is listed as “sparing”. For the same molecule, in the series on EhCHT1, the “inhibition of EhCHT1” value is reported as “sparing”. Further, the “inhibition of PfCHT1” value on PfCHT1 is recorded as “sparing”. The “accumulation in C. elegans (in words)” value in the series on C. elegans is “accumulated in C. elegans”.
As for `COc1c(I)cc(I)cc1C(=O)O` [Compound 6b, 3,5-Diiodo-2-methoxybenzoic Acid], on OvCHT1, the “OvCHT1 inhibitor or not (in words)” value is given as “neither an OvCHT1 inhibitor nor a protonophore”. Also, the “mitochondrial-uncoupling” value in the series with HEK 293T/17 cells [1] is reported as “neither an OvCHT1 inhibitor nor a protonophore”. Moreover, the “effect on O. volvulus L3 molting” value with O. volvulus L3 larvae (setting [3]) was “no inhibition on molting”.
